Source: ChEMBL document CHEMBL3751743, “Synthesis and anti-cancer screening of novel heterocyclic-(2H)-1,2,3-triazoles as potential anti-cancer agents” (Medchemcomm, 2015)
The source made the active and inactive calls. No cut-off for these calls is given here.

Tests used:
[1] = Cytotoxicity against human DU145 cells after 48 hrs by SRB assay; format: functional; settings: DU-145, 48 h
How it was run: (§1)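 NCI-60 five-dose screen: compounds dissolved in DMSO/H2O, tested at five 10-fold dilutions (10^-4 to 10^-8 M) for 48 h. Growth measured by sulforhodamine B optical density at time zero and after 48 h drug or vehicle exposure. Percentage growth calculated relative to control. GI50 is the molar concentration giving 50% reduction in net cell growth versus day-0 cell numbers.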

MCF7 = experiment: Cytotoxicity against human MCF7 cells after 48 hrs by SRB assay; format: functional; settings: MCF7, 48 h; how it was run: as §1
MDA-MB-231 = experiment: Cytotoxicity against human MDA-MB-231 cells after 48 hrs by SRB assay; format: functional; settings: MDA-MB-231, 48 h; how it was run: as §1
[2] = Cytotoxicity against human Hs 578T cells after 48 hrs by SRB assay; format: functional; how it was run: as §1
[3] = Cytotoxicity against human BT549 cells after 48 hrs by SRB assay; format: functional; settings: BT-549, 48 h; how it was run: as §1
T47D = experiment: Cytotoxicity against human T47D cells after 48 hrs by SRB assay; format: functional
How it was run: (§2)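 NCI-60 five-dose screen. Compounds dissolved in DMSO/H2O and tested at five 10-fold dilutions (10^-4 to 10^-8 M) for 48 h. Growth read by sulforhodamine B optical density at time zero and after 48 h of exposure to compound or vehicle. Percent growth calculated against control. GI50 is the molar concentration giving 50% reduction in net cell growth relative to cell number on day 0.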

MDA-MB-468 = experiment: Cytotoxicity against human MDA-MB-468 cells after 48 hrs by SRB assay; format: functional; settings: MDA-MB-468, 48 h; how it was run: as §1
Tubulin (Sus scrofa) = Tubulin (Sus scrofa) (UniProt P02554+P02550); experiment: Inhibition of porcine brain tubulin polymerization at 200 uM by spectrophotometric analysis
Sequence of Tubulin (Sus scrofa) (P02550 whole entry, looked up): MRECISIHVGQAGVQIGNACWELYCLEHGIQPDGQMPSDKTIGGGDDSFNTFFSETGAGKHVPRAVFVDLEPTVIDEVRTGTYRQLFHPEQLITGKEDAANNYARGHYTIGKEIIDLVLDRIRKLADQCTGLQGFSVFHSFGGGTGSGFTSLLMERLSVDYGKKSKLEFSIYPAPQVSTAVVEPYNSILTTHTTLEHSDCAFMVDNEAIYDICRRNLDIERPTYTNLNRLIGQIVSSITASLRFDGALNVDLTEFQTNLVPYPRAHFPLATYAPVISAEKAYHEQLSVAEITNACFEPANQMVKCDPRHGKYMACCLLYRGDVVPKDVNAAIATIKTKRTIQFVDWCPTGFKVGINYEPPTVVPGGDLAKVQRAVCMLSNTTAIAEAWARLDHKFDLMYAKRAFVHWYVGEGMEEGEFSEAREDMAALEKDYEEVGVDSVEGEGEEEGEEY
Sequence of Tubulin (Sus scrofa) (P02554 whole entry, looked up): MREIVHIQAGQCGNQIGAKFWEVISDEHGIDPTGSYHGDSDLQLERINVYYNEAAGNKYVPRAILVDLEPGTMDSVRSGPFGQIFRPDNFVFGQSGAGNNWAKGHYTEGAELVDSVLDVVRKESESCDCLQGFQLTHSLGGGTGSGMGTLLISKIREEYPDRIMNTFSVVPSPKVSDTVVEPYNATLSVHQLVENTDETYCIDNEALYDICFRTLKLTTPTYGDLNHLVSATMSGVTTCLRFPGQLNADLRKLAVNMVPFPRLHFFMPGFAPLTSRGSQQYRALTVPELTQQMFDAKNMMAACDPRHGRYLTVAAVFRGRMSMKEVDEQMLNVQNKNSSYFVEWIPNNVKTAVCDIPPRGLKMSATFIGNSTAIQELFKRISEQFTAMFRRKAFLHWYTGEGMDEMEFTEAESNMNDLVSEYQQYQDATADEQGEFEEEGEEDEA

CCRF-CEM = experiment: Cytotoxicity against human CCRF-CEM cells after 48 hrs by SRB assay; format: functional; how it was run: as §1
[4] = Cytotoxicity against human HL-60(TB) cells after 48 hrs by SRB assay; format: functional; settings: HL-60, 48 h; how it was run: as §1
K562 = experiment: Cytotoxicity against human K562 cells after 48 hrs by SRB assay; format: functional; settings: K562, 48 h; how it was run: as §1
[5] = Cytotoxicity against human MOLT4 cells after 48 hrs by SRB assay; format: functional; settings: MOLT-4, 48 h; how it was run: as §1
[6] = Cytotoxicity against human RPMI8226 cells after 48 hrs by SRB assay; format: functional; settings: RPMI-8226, 48 h; how it was run: as §1
A549 = experiment: Cytotoxicity against human A549 cells after 48 hrs by SRB assay; format: functional; settings: A549, 48 h; how it was run: as §1
EKVX = experiment: Cytotoxicity against human EKVX cells after 48 hrs by SRB assay; format: functional
How it was run: (§3)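 NCI-60 five-dose screen: compounds in DMSO/H2O tested at 10^-4 to 10^-8 M (10-fold steps) for 48 h. Cell mass read by sulforhodamine B optical density at time zero and after exposure to compound or vehicle. GI50 is the concentration giving 50% reduction in net cell growth relative to day-0 cell numbers.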

[7] = Cytotoxicity against human HOP62 cells after 48 hrs by SRB assay; format: functional; settings: HOP-62, 48 h; how it was run: as §3
[8] = Cytotoxicity against human HOP92 cells after 48 hrs by SRB assay; format: functional; settings: HOP-92, 48 h; how it was run: as §1
NCI-H226 = experiment: Cytotoxicity against human NCI-H226 cells after 48 hrs by SRB assay; format: functional; settings: NCI-H226, 48 h; how it was run: as §1
NCI-H23 = experiment: Cytotoxicity against human NCI-H23 cells after 48 hrs by SRB assay; format: functional; settings: NCI-H23, 48 h; how it was run: as §1
NCI-H460 = experiment: Cytotoxicity against human NCI-H460 cells after 48 hrs by SRB assay; format: functional; settings: NCI-H460, 48 h; how it was run: as §1
NCI-H522 = experiment: Cytotoxicity against human NCI-H522 cells after 48 hrs by SRB assay; format: functional; settings: NCI-H522, 48 h; how it was run: as §1
[9] = Cytotoxicity against human COLO205 cells after 48 hrs by SRB assay; format: functional; settings: COLO 205, 48 h; how it was run: as §1
[10] = Cytotoxicity against human HCC2998 cells after 48 hrs by SRB assay; format: functional; settings: HCC 2998, 48 h; how it was run: as §1
[11] = Cytotoxicity against human HCT116 cells after 48 hrs by SRB assay; format: functional; settings: HCT-116, 48 h; how it was run: as §1
[12] = Cytotoxicity against human HCT15 cells after 48 hrs by SRB assay; format: functional; settings: HCT-15, 48 h; how it was run: as §1
HT-29 = experiment: Cytotoxicity against human HT-29 cells after 48 hrs by SRB assay; format: functional; settings: HT-29, 48 h; how it was run: as §1
KM12 = experiment: Cytotoxicity against human KM12 cells after 48 hrs by SRB assay; format: functional; settings: KM12, 48 h; how it was run: as §1
[13] = Cytotoxicity against human SW620 cells after 48 hrs by SRB assay; format: functional; settings: SW-620, 48 h; how it was run: as §1
[14] = Cytotoxicity against human SF268 cells after 48 hrs by SRB assay; format: functional; settings: SF-268, 48 h; how it was run: as §1
[15] = Cytotoxicity against human SF295 cells after 48 hrs by SRB assay; format: functional; settings: SF-295, 48 h; how it was run: as §1
[16] = Cytotoxicity against human SF539 cells after 48 hrs by SRB assay; format: functional; settings: SF-539, 48 h; how it was run: as §1
[17] = Cytotoxicity against human SNB19 cells after 48 hrs by SRB assay; format: functional; settings: SNB-19, 48 h; how it was run: as §1
U-251 = experiment: Cytotoxicity against human U251 cells after 48 hrs by SRB assay; format: functional; settings: U-251, 48 h; how it was run: as §2
[18] = Cytotoxicity against human LOXIMVI cells after 48 hrs by SRB assay; format: functional; settings: LOX IMVI; how it was run: as §1
Malme-3M = experiment: Cytotoxicity against human MALME-3M cells after 48 hrs by SRB assay; format: functional; how it was run: as §3
M14 = experiment: Cytotoxicity against human M14 cells after 48 hrs by SRB assay; format: functional; settings: M14, 48 h; how it was run: as §1
MDA-MB-435 = experiment: Cytotoxicity against human MDA-MB-435 cells after 48 hrs by SRB assay; format: functional; settings: MDA-MB-435, 48 h; how it was run: as §1
SK-MEL-2 = experiment: Cytotoxicity against human SK-MEL-2 cells after 48 hrs by SRB assay; format: functional; settings: SK-MEL-2, 48 h; how it was run: as §1
SK-MEL-28 = experiment: Cytotoxicity against human SK-MEL-28 cells after 48 hrs by SRB assay; format: functional; settings: SK-MEL-28, 48 h; how it was run: as §1
SK-MEL-5 = experiment: Cytotoxicity against human SK-MEL-5 cells after 48 hrs by SRB assay; format: functional; settings: SK-MEL-5, 48 h; how it was run: as §1
[19] = Cytotoxicity against human UACC257 cells after 48 hrs by SRB assay; format: functional; settings: UACC-257, 48 h; how it was run: as §2
[20] = Cytotoxicity against human UACC62 cells after 48 hrs by SRB assay; format: functional; settings: UACC-62, 48 h; how it was run: as §2
[21] = Cytotoxicity against human IGROV1 cells after 48 hrs by SRB assay; format: functional; settings: IGROV-1, 48 h; how it was run: as §3
[22] = Cytotoxicity against human OVCAR3 cells after 48 hrs by SRB assay; format: functional; settings: OVCAR-3, 48 h; how it was run: as §1
[23] = Cytotoxicity against human OVCAR5 cells after 48 hrs by SRB assay; format: functional; settings: OVCAR-5, 48 h; how it was run: as §1
[24] = Cytotoxicity against human OVCAR8 cells after 48 hrs by SRB assay; format: functional; settings: OVCAR-8, 48 h; how it was run: as §1
[25] = Cytotoxicity against human NCI-ADR-RES cells after 48 hrs by SRB assay; format: functional; how it was run: as §1
[26] = Cytotoxicity against human SKOV3 cells after 48 hrs by SRB assay; format: functional; settings: SK-OV-3, 48 h; how it was run: as §1
786-0 = experiment: Cytotoxicity against human 786-0 cells after 48 hrs by SRB assay; format: functional; settings: 786-0, 48 h; how it was run: as §1
A498 = experiment: Cytotoxicity against human A498 cells after 48 hrs by SRB assay; format: functional; settings: A498, 48 h; how it was run: as §1
ACHN = experiment: Cytotoxicity against human ACHN cells after 48 hrs by SRB assay; format: functional; how it was run: as §1
[27] = Cytotoxicity against human Caki1 cells after 48 hrs by SRB assay; format: functional; settings: CAKI-1, 48 h; how it was run: as §1
[28] = Cytotoxicity against human RXF393 cells after 48 hrs by SRB assay; format: functional; settings: RXF 393, 48 h; how it was run: as §1
[29] = Cytotoxicity against human TK10 cells after 48 hrs by SRB assay; format: functional; settings: TK-10, 48 h; how it was run: as §2
[30] = Cytotoxicity against human UO31 cells after 48 hrs by SRB assay; format: functional; settings: UO-31, 48 h; how it was run: as §2
[31] = Cytotoxicity against human PC3 cells after 48 hrs by SRB assay; format: functional; settings: PC-3, 48 h; how it was run: as §1

Compound: COc1cc(-c2nn(C)nc2-c2cc3ccccc3s2)cc(OC)c1OC
- GI50 [1]: 263 nM
- GI50 (MCF7): 40 nM
- GI50 (MDA-MB-231): 1600 nM
- GI50 [2]: 270 nM
- GI50 [3]: 422 nM
- GI50 (T47D): > 100000 nM
- GI50 (MDA-MB-468): 82 nM
- inhibition (Tubulin (Sus scrofa)): inactive
- GI50 (CCRF-CEM): 220 nM
- GI50 [4]: 48 nM
- GI50 (K562): 42 nM
- GI50 [5]: 333 nM
- GI50 [6]: 362 nM
- GI50 (A549): 167 nM
- GI50 (EKVX): 466 nM
- GI50 [7]: 553 nM
- GI50 [8]: 80 nM
- GI50 (NCI-H226): > 100000 nM
- GI50 (NCI-H23): 392 nM
- GI50 (NCI-H460): 69 nM
- GI50 (NCI-H522): 23 nM
- GI50 [9]: 82 nM
- GI50 [10]: 407 nM
- GI50 [11]: 73 nM
- GI50 [12]: 58 nM
- GI50 (HT-29): 55 nM
- GI50 (KM12): 54 nM
- GI50 [13]: 63 nM
- GI50 [14]: 630 nM
- GI50 [15]: 36 nM
- GI50 [16]: 149 nM
- GI50 [17]: 254 nM
- GI50 (U-251): 78 nM
- GI50 [18]: 168 nM
- GI50 (Malme-3M): 16900 nM
- GI50 (M14): 76 nM
- GI50 (MDA-MB-435): 25 nM
- GI50 (SK-MEL-2): 59 nM
- GI50 (SK-MEL-28): 13000 nM
- GI50 (SK-MEL-5): 225 nM
- GI50 [19]: 51600 nM
- GI50 [20]: 53 nM
- GI50 [21]: 707 nM
- GI50 [22]: 354 nM
- GI50 [23]: 2360 nM
- GI50 [24]: 352 nM
- GI50 [25]: 103 nM
- GI50 [26]: 311 nM
- GI50 (786-0): 312 nM
- GI50 (A498): 41 nM
- GI50 (ACHN): 294 nM
- GI50 [27]: 3770 nM
- GI50 [28]: 286 nM
- GI50 [29]: 578 nM
- GI50 [30]: 744 nM
- GI50 [31]: 77 nM
